Laboratory results as given in ChEMBL document CHEMBL1149777, “Synthesis and anti-platelet activity of novel arylsulfonate--acylhydrazone derivatives, designed as antithrombotic candidates” (2008).

How the values were obtained:
Plasma [1] = assay: Antiplatelet activity against citreated rabbit platelet-rich plasma assessed as ADP-induced platelet aggregation at 150 uM by turbidimetric method; format: functional, Oryctolagus cuniculus
Outline: (§1)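 PRP stirred at 900 rpm, 37 °C, 1 min; compound 150 µM or DMSO vehicle (0.5% v/v) added 1 min before agonist: ADP 5 µM, collagen 5 µg/mL, thrombin 2 nM or arachidonic acid 100 µM. Aggregation read turbidimetrically (Born method).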

Mus musculus = assay: Antithrombotic activity against thrombin-induced pulmonary thromboembolism in mouse model assessed as survival at 100 umol/kg, po after 15 mins; format: functional; settings: 0.25 h
Plasma [2] = assay: Antiplatelet activity against citreated rabbit platelet-rich plasma assessed as collagen-induced platelet aggregation at 150 uM by turbidimetric method; format: functional, Oryctolagus cuniculus; outline: as §1
Plasma [3] = assay: Antiplatelet activity against citreated rabbit platelet-rich plasma assessed as thrombin-induced platelet aggregation at 150 uM by turbidimetric method; format: functional, Oryctolagus cuniculus; outline: as §1
Plasma [4] = assay: Antiplatelet activity against citreated rabbit platelet-rich plasma assessed as inhibition of thrombin-induced platelet aggregation at 150 uM by turbidimetric method; format: functional; settings: Oryctolagus cuniculus; outline: as §1
Plasma [5] = assay: Antiplatelet activity against citreated rabbit platelet-rich plasma assessed as inhibition of ADP-induced platelet aggregation at 150 uM by turbidimetric method; format: functional; settings: Oryctolagus cuniculus; outline: as §1
Plasma [6] = assay: Antiplatelet activity against citreated rabbit platelet-rich plasma assessed as inhibition of arachidonic acid-induced platelet aggregation at 150 uM by turbidimetric method; format: functional; settings: Oryctolagus cuniculus; outline: as §1
Plasma [7] = assay: Antiplatelet activity against citreated rabbit platelet-rich plasma assessed as inhibition of collagen-induced platelet aggregation at 150 uM by turbidimetric method; format: functional; settings: Oryctolagus cuniculus; outline: as §1

**Q.** How did the Activity (Plasma [1]) turn out when `Cc1cc2c(cc1S(=O)(=O)Oc1ccc(C(=O)N/N=C\c3ccc(C(=O)O)cc3)cc1)OCO2` was run?
**A.** 100%

**Q.** And the survival at 100 µmol/kg (Mus musculus)?
**A.** 80%

**Q.** And the Activity (Plasma [2])?
**A.** 59%

**Q.** What about the Activity (Plasma [3]) of the same compound?
**A.** 0%

**Q.** What about the inhibition at 150 µM (Plasma [4]) of the same compound?
**A.** 100%

**Q.** And the inhibition at 150 µM (Plasma [5])?
**A.** 0%

**Q.** What about the inhibition at 150 µM (Plasma [6]) of the same compound?
**A.** 90.8%

**Q.** What about the inhibition at 150 µM (Plasma [7]) of the same compound?
**A.** 25%

**Q.** For `Cc1cc2c(cc1S(=O)(=O)Oc1ccccc1C(=O)N/N=C\c1ccc(C(=O)O)cc1)OCO2`, which Activity (Plasma [1]) is on record?
**A.** 100%

**Q.** And the survival at 100 µmol/kg (Mus musculus)?
**A.** 80%

**Q.** What about the Activity (Plasma [2]) of the same compound?
**A.** 100%

**Q.** And the Activity (Plasma [3])?
**A.** 11.9%

**Q.** And the inhibition at 150 µM (Plasma [4])?
**A.** 80%

**Q.** What about the inhibition at 150 µM (Plasma [5]) of the same compound?
**A.** 0%

**Q.** What about the inhibition at 150 µM (Plasma [6]) of the same compound?
**A.** 0%

**Q.** And the inhibition at 150 µM (Plasma [7])?
**A.** 0%

**Q.** Which Activity (Plasma [1]) does the source give for `Cc1cc2c(cc1S(=O)(=O)Oc1cccc(/C=N/NC(=O)c3ccncc3)c1)OCO2` here?
**A.** 63.3%

**Q.** What about the Activity (Plasma [2]) of the same compound?
**A.** 0%

**Q.** And the Activity (Plasma [3])?
**A.** 58.7%

**Q.** And the inhibition at 150 µM (Plasma [4])?
**A.** 1.3%

**Q.** And the inhibition at 150 µM (Plasma [5])?
**A.** 22%

**Q.** And the inhibition at 150 µM (Plasma [6])?
**A.** 94.8%

**Q.** What about the inhibition at 150 µM (Plasma [7]) of the same compound?
**A.** 100%

**Q.** Which Activity (Plasma [1]) does the source give for `Cc1cc2c(cc1S(=O)(=O)Oc1cccc(C(=O)N/N=C\c3ccc(C#N)cc3)c1)OCO2` here?
**A.** 54.9%

**Q.** And the Activity (Plasma [2])?
**A.** 0%

**Q.** What about the Activity (Plasma [3]) of the same compound?
**A.** 58.3%

**Q.** What about the inhibition at 150 µM (Plasma [4]) of the same compound?
**A.** 2%

**Q.** And the inhibition at 150 µM (Plasma [5])?
**A.** 32%

**Q.** And the inhibition at 150 µM (Plasma [6])?
**A.** 100%

**Q.** And the inhibition at 150 µM (Plasma [7])?
**A.** 100%

**Q.** How did the Activity (Plasma [1]) turn out when `Cc1cc2c(cc1S(=O)(=O)Oc1cccc(C(=O)N/N=C\c3ccc(C(=O)O)cc3)c1)OCO2` was run?
**A.** 100%

**Q.** What about the survival at 100 µmol/kg (Mus musculus) of the same compound?
**A.** 53.3%

**Q.** What about the Activity (Plasma [2]) of the same compound?
**A.** 100%

**Q.** And the Activity (Plasma [3])?
**A.** 2.9%

**Q.** And the inhibition at 150 µM (Plasma [4])?
**A.** 95%

**Q.** What about the inhibition at 150 µM (Plasma [5]) of the same compound?
**A.** 0%

**Q.** And the inhibition at 150 µM (Plasma [6])?
**A.** 0%

**Q.** What about the inhibition at 150 µM (Plasma [7]) of the same compound?
**A.** 0%

**Q.** How did the Activity (Plasma [1]) turn out when `Cc1cc2c(cc1S(=O)(=O)Oc1cccc(C(=O)N/N=C\c3ccc([N+](=O)[O-])cc3)c1)OCO2` was run?
**A.** 100%

**Q.** And the Activity (Plasma [2])?
**A.** 69.6%

**Q.** What about the Activity (Plasma [3]) of the same compound?
**A.** 57.7%

**Q.** And the inhibition at 150 µM (Plasma [4])?
**A.** 3%

**Q.** And the inhibition at 150 µM (Plasma [5])?
**A.** 0%

**Q.** And the inhibition at 150 µM (Plasma [6])?
**A.** 81.5%

**Q.** And the inhibition at 150 µM (Plasma [7])?
**A.** 11.5%

**Q.** With `Cc1cc2c(cc1S(=O)(=O)Oc1cccc(C(=O)N/N=C\c3ccncc3)c1)OCO2` as the compound, how does the Activity (Plasma [1]) read?
**A.** 100%

**Q.** And the survival at 100 µmol/kg (Mus musculus)?
**A.** 33.3%

**Q.** What about the Activity (Plasma [2]) of the same compound?
**A.** 59%

**Q.** What about the Activity (Plasma [3]) of the same compound?
**A.** 16.4%

**Q.** What about the inhibition at 150 µM (Plasma [4]) of the same compound?
**A.** 72.5%

**Q.** What about the inhibition at 150 µM (Plasma [5]) of the same compound?
**A.** 0%

**Q.** What about the inhibition at 150 µM (Plasma [6]) of the same compound?
**A.** 82%

**Q.** And the inhibition at 150 µM (Plasma [7])?
**A.** 25%

**Q.** How did the Activity (Plasma [1]) turn out when `Cc1cc2c(cc1S(=O)(=O)Oc1cccc(C(=O)N/N=C\c3ccccc3)c1)OCO2` was run?
**A.** 100%

**Q.** And the Activity (Plasma [2])?
**A.** 45.6%

**Q.** And the Activity (Plasma [3])?
**A.** 100%

**Q.** And the inhibition at 150 µM (Plasma [4])?
**A.** 0%

**Q.** What about the inhibition at 150 µM (Plasma [5]) of the same compound?
**A.** 0%

**Q.** What about the inhibition at 150 µM (Plasma [6]) of the same compound?
**A.** 97%

**Q.** What about the inhibition at 150 µM (Plasma [7]) of the same compound?
**A.** 42%

**Q.** `Cc1cc2c(cc1S(=O)(=O)Oc1cccc(C(=O)N/N=C\c3ccc(N)cc3)c1)OCO2` was tested. Which Activity (Plasma [1]) did it give?
**A.** 100%

**Q.** What about the Activity (Plasma [2]) of the same compound?
**A.** 49.2%

**Q.** What about the Activity (Plasma [3]) of the same compound?
**A.** 58.2%

**Q.** What about the inhibition at 150 µM (Plasma [4]) of the same compound?
**A.** 2.2%

**Q.** What about the inhibition at 150 µM (Plasma [5]) of the same compound?
**A.** 0%

**Q.** What about the inhibition at 150 µM (Plasma [6]) of the same compound?
**A.** 80%

**Q.** And the inhibition at 150 µM (Plasma [7])?
**A.** 37.5%

**Q.** Which results are given for `Cc1cc2c(cc1S(=O)(=O)Oc1cccc(C(=O)N/N=C\c3ccc(/C(N)=N\O)cc3)c1)OCO2`?
**A.** Activity (Plasma [1]): 58.7%; Activity (Plasma [2]): 0%; Activity (Plasma [3]): 11.3%; inhibition at 150 µM (Plasma [4]): 81%; inhibition at 150 µM (Plasma [5]): 36%; inhibition at 150 µM (Plasma [6]): 100%; inhibition at 150 µM (Plasma [7]): 100%

**Q.** With `CC(=O)Oc1ccccc1C(=O)O` [ASPIRIN] as the compound, how does the Activity (Plasma [1]) read?
**A.** 74.8%

**Q.** What about the Activity (Plasma [2]) of the same compound?
**A.** 17.5%

**Q.** And the Activity (Plasma [3])?
**A.** 10.3%

**Q.** And the inhibition at 150 µM (Plasma [4])?
**A.** 82.7%

**Q.** What about the inhibition at 150 µM (Plasma [5]) of the same compound?
**A.** 7.9%

**Q.** And the inhibition at 150 µM (Plasma [6])?
**A.** 71.6%

**Q.** And the inhibition at 150 µM (Plasma [7])?
**A.** 77.7%
